In PubChem BioAssay AID504338 (NMMLSC, 2011):
Calls of active or inactive are those of the source.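 Rule for the calls: active = GFP response vs DMSO above 150% with enough events counted; inconclusive = fewer than 70 events counted for a yeast strain; inactive = the rest.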

assay: yeast TOR reporter LAP4-GFP retest – cell-based, third cherry pick, flow cytometry, confirmation (AID 504338);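 note: ratio to plate DMSO wells so 100% equals DMSO level rather than 0%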; conditions: S. cerevisiae LAP4-GFP strain, 3 h, at 10 µM, hits give high values
Method in brief: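 Material: Saccharomyces cerevisiae strain expressing LAP4-GFP fusion protein / Compound: 10 µM, one concentration / Incubation: compound exposure for 3 h at 30 °C / Detection: high-throughput flow cytometry of GFP, single-cell scatter gate / Measure: median GFP fluorescence as percent of plate DMSO-well average / Benchmarks: rapamycin 400 ng/mL high, DMSO low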

Compound	GFP response vs DMSO
Cc1ccc2nc(-c3ccc(NC(=O)c4cccnc4)cc3)oc2c1	103% (inactive)
Nc1ncnc(Nc2cc(Cl)cc(Cl)c2)c1[N+](=O)[O-]	101% (inactive)
COCCNc1nc(N)c([N+](=O)[O-])c(Nc2ccc(F)cc2)n1	106% (inactive)
C[n+]1cccc2cccc([O-])c21	107% (inactive)
Cn1c(=O)c2c(n3cnnc13)-c1ccccc1CC21CCCC1	101% (inactive)
Cc1ccc(Nc2nc(N)[nH]c(=O)c2N=O)cc1	104% (inactive)
CC(=O)NC(C)c1cc(Cl)c2cccnc2c1O (centres undefined)	101% (inactive)
CS(=O)(=O)Oc1ccc(Br)c2cccnc12	104% (inactive)
COc1ccc(OC)c(Nc2nc(NCCC(C)C)nc(N)c2[N+](=O)[O-])c1	103% (inactive)
Nc1cc(C(=O)O)c(N)c2c1C(=O)c1ccccc1C2=O	106% (inactive)
NC(=O)COc1cccc2cccnc12	103% (inactive)
COc1ccccc1-c1cc(C(F)(F)F)nc(S(C)(=O)=O)n1	128% (inactive)
COc1cccc2c(Cl)c(CCCl)c(C)nc12	104% (inactive)
Nc1ccc(O)c2c1C(=O)c1ccccc1C2=O	98.6% (inactive)
COc1cccc2c(O)cc(=O)n(C)c12	104% (inactive)
COC(=O)COc1c(Cl)cc(Cl)c2ccc(C)nc12	107% (inactive)
Cc1cc(C)c2ccc(N)nc2c1O	97.2% (inactive)
CNc1nc(N)c([N+](=O)[O-])c(Nc2cccc(Cl)c2)n1	131% (inactive)
COc1ccc(NC(=O)O/N=C2/CCCc3ccc(OC)cc32)cc1	107% (inactive)
CSc1nc(S(C)(=O)=O)nc2[nH]c(=O)[nH]c12	104% (inactive)

Compound	GFP response vs DMSO
CC(C)Nc1ncnc2ccc(Br)cc12	106% (inactive)
Oc1c(I)cc(Cl)c2cccnc12	192% (active)
CC(=O)CC(=O)Nc1ccc(C(N)=O)cc1	101% (inactive)
O=C1c2ccccc2C(=O)c2c1cccc2N(CCO)CCO	100% (inactive)
Cc1cc(C)c2ccc(C(=O)O)nc2c1O	107% (inactive)
COc1ccccc1OCc1cc(C(=O)N2CCN(C)C(c3ccccc3)C2)no1 (centres undefined)	106% (inactive)
O=C(O)CCS(=O)(=O)c1nc(-c2cccs2)cc(C(F)(F)F)n1	115% (inactive)
C/C(=N\NC(=O)c1ccccc1)c1ccccc1F	106% (inactive)
COCCCNc1nc(N)c([N+](=O)[O-])c(Nc2cc(OC)ccc2OC)n1	103% (inactive)
COc1ccc(OC)c2c(C)cc(C)nc12	103% (inactive)
CC(=O)Nc1ccc(-c2nc3cc(Cl)ccc3o2)cc1	104% (inactive)
COc1ccccc1Nc1nc(NCCO)nc(N)c1[N+](=O)[O-]	104% (inactive)
CC1=NNC(=O)/C1=C\c1cn(-c2ccccc2)nc1-c1ccc(F)cc1	179% (active)
O=c1cc(C(F)(F)F)[nH]c2c(OC(F)(F)F)cccc12	98.6% (inactive)
CSc1ccccc1OCc1cc(C(=O)N2CCN(C)C(c3ccccc3)C2)no1 (centres undefined)	107% (inactive)
N#Cc1c(N)nc(N)nc1Nc1ccc(Br)cc1	104% (inactive)
CC(=O)Nc1ccc(-c2nc3ccccc3o2)cc1	108% (inactive)
Nc1[nH]c(=O)nc(Nc2ccccc2)c1N=O	104% (inactive)
CSc1nc(Nc2ccc(Cl)cc2)c(C#N)c(=O)[nH]1	106% (inactive)
